Experimental data as given in ChEMBL document CHEMBL5329210, “Novel piperazine-1,2,3-triazole leads for the potential treatment of pancreatic cancer” (RSC Med Chem, 2023).

Experiments:
HT-29 [1] = test: Inhibition of cell growth of human HT-29 cells at 25 uM measured after 72 hrs by MTT assay relative to control; type: functional
Procedure, shortened: (§1)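 MTT read-out. Cancer lines were grown in DMEM with 10% FBS, glutamine and antibiotics. MCF10A was grown in DMEM:F12 with 5% horse serum, EGF, hydrocortisone, cholera toxin and insulin. Cells were plated in duplicate at 2500–4000/well, and drug was added 24 h later. After 72 h, absorbance was read at 540 nm. Single-point lines used 25 μM. GI50 is 50% growth inhibition versus untreated control. n = 3.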

MCF7 [2] = test: Inhibition of cell growth of human MCF7 cells at 25 uM measured after 72 hrs by MTT assay relative to control; type: functional; procedure, shortened: as §1
A2780 [3] = test: Inhibition of cell growth of human A2780 cells at 25 uM measured after 72 hrs by MTT assay relative to control; type: functional; procedure, shortened: as §1
BE(2)-C [4] = test: Inhibition of cell growth of human BE2C cells at 25 uM measured after 72 hrs by MTT assay relative to control; type: functional; procedure, shortened: as §1
MIA PaCa-2 [5] = test: Inhibition of cell growth of human MIA PaCa-2 cells at 25 uM measured after 72 hrs by MTT assay relative to control; type: functional; procedure, shortened: as §1
BXPC-3 [6] = test: Inhibition of cell growth of human BXPC-3 cells at 25 uM measured after 72 hrs by MTT assay relative to control; type: functional; procedure, shortened: as §1
ASPC1 [7] = test: Inhibition of cell growth of human ASPC1 cells at 25 uM measured after 72 hrs by MTT assay relative to control; type: functional; procedure, shortened: as §1
Capan-2 [8] = test: Inhibition of cell growth of human Capan-2 cells at 25 uM measured after 72 hrs by MTT assay relative to control; type: functional; procedure, shortened: as §1
PANC-1 [9] = test: Inhibition of cell growth of human PANC-1 cells at 25 uM measured after 72 hrs by MTT assay relative to control; type: functional; procedure, shortened: as §1
HPAC [10] = test: Inhibition of cell growth of human HPAC cells at 25 uM measured after 72 hrs by MTT assay relative to control; type: functional; procedure, shortened: as §1
[11] = Inhibition of cell growth of human MCF-10A cells at 25 uM measured after 72 hrs by MTT assay relative to control; type: toxicity, cell-based; procedure, shortened: as §1
HT-29 [12] = test: Inhibition of cell growth of human HT-29 cells measured after 72 hrs by MTT assay; type: functional; procedure, shortened: as §1
U-87 MG = test: Inhibition of cell growth of human U87 cells measured after 72 hrs by MTT assay; type: functional, U-87MG ATCC; procedure, shortened: as §1
BXPC-3 [13] = test: Inhibition of cell growth of human BXPC-3 cells at 25 uM measured after 72 hrs by CCK8 assay relative to control; type: functional
Procedure, shortened: (§2)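 Single 25 μM exposure, read by CCK-8, n = 3, relative to control. Seeding was 3×10^3/well for MiaPaCa2, 7×10^3/well for BxPC3 (in RPMI-1640/10% FBS) and 1×10^4/well for HPDE (in KSFM with rEGF/BPE). After 24 h attachment, cells were exposed for 72 h. CCK-8 was then incubated for 1 h, and A450 minus A650 was compared with 0.5% DMSO.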

MCF7 [14] = test: Inhibition of cell growth of human MCF7 cells measured after 72 hrs by MTT assay; type: functional; procedure, shortened: as §1
A2780 [15] = test: Inhibition of cell growth of human A2780 cells measured after 72 hrs by MTT assay; type: functional; procedure, shortened: as §1
NCI-H460 = test: Inhibition of cell growth of human NCI-H460 cells measured after 72 hrs by MTT assay; type: functional; procedure, shortened: as §1
A-431 = test: Inhibition of cell growth of human A-431 cells measured after 72 hrs by MTT assay; type: functional; procedure, shortened: as §1
DU-145 = test: Inhibition of cell growth of human DU-145 cells measured after 72 hrs by MTT assay; type: functional; procedure, shortened: as §1
BE(2)-C [16] = test: Inhibition of cell growth of human BE2C cells measured after 72 hrs by MTT assay; type: functional; procedure, shortened: as §1
[17] = Inhibition of cell growth of human SJG2 cells measured after 72 hrs by MTT assay; type: functional; details: SJ-G2; procedure, shortened: as §1
MIA PaCa-2 [18] = test: Inhibition of cell growth of human MIA PaCa-2 cells measured after 72 hrs by MTT assay; type: functional; procedure, shortened: as §1
[19] = Inhibition of cell growth of human MCF-10A cells measured after 72 hrs by MTT assay; type: toxicity, cell-based; procedure, shortened: as §1
MIA PaCa-2 [20] = test: Inhibition of cell growth of human MIA PaCa-2 cells at 25 uM measured after 72 hrs by CCK8 assay relative to control; type: functional; procedure, shortened: as §2
[21] = Inhibition of cell growth of human HPDE cells at 25 uM measured after 72 hrs by CCK8 assay relative to control; type: toxicity, cell-based; procedure, shortened: as §2
BXPC-3 [22] = test: Inhibition of cell growth of human BXPC-3 cells measured after 72 hrs by CCK8 assay; type: functional
Procedure, shortened: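 CCK-8 viability in human pancreatic cancer lines. Compounds were added over 100–0.05 μM 24 h after seeding, alongside a 0.5% DMSO vehicle. After 72 h, CCK-8 was incubated for 1 h at 37 °C. A450 minus A650 was expressed as % of vehicle. IC50 was taken from the dose-response curve. Seeding was 3×10^3/well for MiaPaCa2 and 7×10^3/well for BxPC3 and CFPAC-1. n = 3.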

ASPC1 [23] = test: Inhibition of cell growth of human ASPC1 cells measured after 72 hrs by CCK8 assay; type: functional
Capan-2 [24] = test: Inhibition of cell growth of human Capan-2 cells measured after 72 hrs by CCK8 assay; type: functional
PANC-1 [25] = test: Inhibition of cell growth of human PANC-1 cells measured after 72 hrs by CCK8 assay; type: functional
HPAC [26] = test: Inhibition of cell growth of human HPAC cells measured after 72 hrs by CCK8 assay; type: functional

| Compound | inhibition at 25 µM (HT-29 [1]) [%] | inhibition at 25 µM (MCF7 [2]) [%] | inhibition at 25 µM (A2780 [3]) [%] | inhibition at 25 µM (BE(2)-C [4]) [%] | inhibition at 25 µM (MIA PaCa-2 [5]) [%] | inhibition at 25 µM (BXPC-3 [6]) [%] | GI50 (HT-29 [12]) [µM] | GI50 (U-87 MG) [µM] | inhibition at 25 µM (BXPC-3 [13]) [%] | GI50 (MCF7 [14]) [µM] | GI50 (A2780 [15]) [µM] | GI50 (NCI-H460) [µM] | GI50 (A-431) [µM] | GI50 (DU-145) [µM] | GI50 (BE(2)-C [16]) [µM] | GI50 [17] [µM] | GI50 (MIA PaCa-2 [18]) [µM] | GI50 at 72 h [19] [µM] | inhibition at 25 µM (MIA PaCa-2 [20]) [%] | inhibition at 72 h, 25 µM [21] [%] | other results |
| --- | --- | --- | --- | --- | --- | --- | --- | --- | --- | --- | --- | --- | --- | --- | --- | --- | --- | --- | --- | --- | --- |
| CCc1ccc(-c2cn(CCCN3CCN(S(=O)(=O)c4cccc(C(F)(F)F)c4)CC3)nn2)cc1 | 65 | 86 | 86 | 61 | 50 | 39 |  |  |  |  |  |  |  |  |  |  |  |  |  |  | inhibition at 25 µM (ASPC1 [7]): 60%; inhibition at 25 µM (Capan-2 [8]): 58%; inhibition at 25 µM (PANC-1 [9]): 59%; inhibition at 25 µM (HPAC [10]): 41%; inhibition at 72 h, 25 µM [11]: 77% |
| Cc1ccc(-c2cn(CCCN3CCN(S(=O)(=O)c4cccc(C(F)(F)F)c4)CC3)nn2)cc1 | 63 | 86 | 83 | 60 | 48 | 32 |  |  |  |  |  |  |  |  |  |  |  |  |  |  | inhibition at 25 µM (ASPC1 [7]): 60%; inhibition at 25 µM (Capan-2 [8]): 54%; inhibition at 25 µM (PANC-1 [9]): 57%; inhibition at 25 µM (HPAC [10]): 40%; inhibition at 72 h, 25 µM [11]: 79% |
| COc1ccc(S(=O)(=O)N2CCN(CCCn3cc(-c4cccc(OC)c4)nn3)CC2)cc1 |  |  |  |  |  |  | 30 | > 50 | < 10 | 38 | 27 | > 50 | > 50 | > 50 | > 50 | 32 | > 50 | > 50 | 20.3 | 33.9 |  |
| COc1cccc(-c2cn(CCCN3CCN(S(=O)(=O)c4ccc([N+](=O)[O-])cc4)CC3)nn2)c1 |  |  |  |  |  |  | 41 | > 50 | 21.1 | > 50 | 27 | > 50 | > 50 | > 50 | > 50 | > 50 | > 50 | > 50 | < 10 | 46.5 |  |
| O=S(=O)(c1cccc(C(F)(F)F)c1)N1CCN(CCCn2cc(-c3ccc(Br)cc3)nn2)CC1 | 46 | 56 | 72 | 40 | 35 | 22 |  |  |  |  |  |  |  |  |  |  |  |  |  |  | inhibition at 25 µM (ASPC1 [7]): 53%; inhibition at 25 µM (Capan-2 [8]): 39%; inhibition at 25 µM (PANC-1 [9]): 41%; inhibition at 25 µM (HPAC [10]): < 10%; inhibition at 72 h, 25 µM [11]: 74% |
| O=S(=O)(c1cccc(C(F)(F)F)c1)N1CCN(CCCn2cc(-c3ccc(C(F)(F)F)cc3)nn2)CC1 | 50 | 86 | 65 | 61 | 58 | 55 |  |  |  |  |  |  |  |  |  |  |  |  |  |  | inhibition at 25 µM (ASPC1 [7]): 50%; inhibition at 25 µM (Capan-2 [8]): 67%; inhibition at 25 µM (PANC-1 [9]): 60%; inhibition at 25 µM (HPAC [10]): 74%; inhibition at 72 h, 25 µM [11]: 59% |
| O=S(=O)(c1ccccc1C(F)(F)F)N1CCN(CCCn2cc(-c3ccc(C(F)(F)F)cc3)nn2)CC1 | 69 | 75 | 80 | 62 | 45 | 19 |  |  |  |  |  |  |  |  |  |  |  |  |  |  | inhibition at 25 µM (ASPC1 [7]): 50%; inhibition at 25 µM (Capan-2 [8]): 42%; inhibition at 25 µM (PANC-1 [9]): 54%; inhibition at 25 µM (HPAC [10]): 29%; inhibition at 72 h, 25 µM [11]: 64% |
| Cc1ccc(-c2cn(CCCN3CCN(S(=O)(=O)c4ccc(C(F)(F)F)cc4)CC3)nn2)cc1 |  |  |  |  |  |  |  |  |  |  |  |  |  |  |  |  |  |  |  |  | GI50 (BXPC-3 [22]): 4 µM; GI50 (ASPC1 [23]): 7.3 µM; GI50 (Capan-2 [24]): 5 µM; GI50 (PANC-1 [25]): 6.1 µM; GI50 (HPAC [26]): 5 µM |
| COc1cccc(-c2cn(CCCN3CCN(S(=O)(=O)c4ccc(Br)cc4)CC3)nn2)c1 |  |  |  |  |  |  | 18 | > 50 | 10.7 | 14 | 20 | 35 | 40 | 25 | 20 | 23 | > 50 | 29 | < 10 | 32.6 |  |
| COc1cccc(-c2cn(CCCN3CCN(S(=O)(=O)c4ccccc4)CC3)nn2)c1 |  |  |  |  |  |  | 28 | > 50 | < 10 | 35 | 40 | > 50 | > 50 | > 50 | > 50 | 42 | > 50 | > 50 | < 10 | 15.8 |  |
| COc1cccc(-c2cn(CCCN3CCN(S(=O)(=O)c4ccc(C(F)(F)F)cc4)CC3)nn2)c1 |  |  |  |  |  |  | 23 | > 50 | < 10 | 28 | 21 | > 50 | > 50 | > 50 | > 50 | > 50 | > 50 | 39 | < 10 | 29 |  |
| COc1cccc(-c2cn(CCCN3CCN(S(=O)(=O)c4ccc(C)cc4)CC3)nn2)c1 |  |  |  |  |  |  | 22 | > 50 | < 10 | 33 | 29 | > 50 | > 50 | > 50 | > 50 | > 50 | > 50 | > 50 | < 10 | 45 |  |
